Measurements from ChEMBL document CHEMBL1143064, “Novel 9a-carbamoyl- and 9a-thiocarbamoyl-3-decladinosyl-6-hydroxy and 6-methoxy derivatives of 15-membered macrolides” (Bioorg Med Chem, 2007).

Key:
Streptococcus pyogenes [1] = assay: Antibacterial activity against Streptococcus pyogenes-M after 24 hrs by microdilution method; assay type: functional
In short: (§1)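 Broth microdilution in Mueller–Hinton medium run on an automated liquid handler. Compounds dissolved in DMF (5 mg/ml stock) and tested in medium from 64 to 0.125 µg/ml. Plates incubated 24 h at 37 °C, then growth read as absorbance at 600 nm. MIC taken as the concentration giving 90% growth inhibition.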

Streptococcus pyogenes [2] = assay: Antibacterial activity against Streptococcus pyogenes after 24 hrs by microdilution method; assay type: functional; in short: as §1
Streptococcus pneumoniae [3] = assay: Antibacterial activity against Streptococcus pneumoniae after 24 hrs by microdilution method; assay type: functional; in short: as §1
Haemophilus influenzae = assay: Antibacterial activity against Haemophilus influenzae after 24 hrs by microdilution method; assay type: functional; in short: as §1
Saccharomyces cerevisiae = assay: Toxicity against Saccharomyces cerevisiae; assay type: organism-based; settings: in vivo
In short: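 Yeast used as a surrogate for eukaryotic cell toxicity. Microdilution in Mueller–Hinton medium with compound from a DMF stock (5 mg/ml), final range 64 to 0.125 µg/ml. Incubated 24 h at 37 °C, with optical density read at 600 nm. MIC defined as the concentration inhibiting growth by 90%.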

Streptococcus pneumoniae [4] = assay: Antibacterial activity against Streptococcus pneumoniae-M after 24 hrs by microdilution method; assay type: functional; in short: as §1
Staphylococcus aureus [5] = assay: Antibacterial activity against Staphylococcus aureus-M after 24 hrs by microdilution method; assay type: functional; in short: as §1
Staphylococcus aureus [6] = assay: Antibacterial activity against Staphylococcus aureus-cMLS after 24 hrs by microdilution method; assay type: functional; in short: as §1

CC[C@H]1OC(=O)[C@H](C)C2(O)O[C@@](C)(C[C@@H](C)CN(C(=O)NC(C)C)[C@H](C)[C@@H](O)[C@]1(C)O)[C@H](O[C@@H]1O[C@H](C)C[C@H](N(C)C)[C@H]1O)[C@H]2C
> 64 µg/mL: MIC (Streptococcus pyogenes [1]) | MIC (Streptococcus pyogenes [2]) | MIC (Streptococcus pneumoniae [3]) | MIC (Haemophilus influenzae) | MIC (Streptococcus pneumoniae [4]) | MIC (Staphylococcus aureus [5]) | MIC (Staphylococcus aureus [6])
Non-toxic: Activity (Saccharomyces cerevisiae)
